# From ChEMBL document CHEMBL5058577, “EUbOPEN Chemogenomics Library 2 (Multiplex)” (2022)
# System: Fibroblast
# Experiment: Multiplex assay against human fibroblast
# Type: toxicity, cell-based
# How it was run: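 Tubulin, mitochondrial-mass and membrane-permeability phenotypes are per cents of healthy-nucleus cells. Cells were gated by CellPathfinder machine learning into Hoechst high-intensity objects or normal cells, normal cells into healthy, pyknosed or fragmented nuclei, and pyknosed cells into mitotic or apoptotic. Before that, live cells stained at seeding with Hoechst33342, BioTracker Green Microtubule Cytoskeleton Dye, MitoTracker Red and Annexin V Alexa Fluor 680 were imaged on a CQ1 microscope at 37°C and 5% CO2 after compound addition.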
# [1] = 12 h, 1 µM, compound concentration 1 uM, replicate 1
# [2] = 12 h, 1 µM, compound concentration 1 uM, replicate 2
# [3] = 12 h, 10 µM, compound concentration 10 uM, replicate 1
# [4] = 12 h, 10 µM, compound concentration 10 uM, replicate 2
# [5] = 24 h, 1 µM, compound concentration 1 uM, replicate 1
# [6] = 24 h, 1 µM, compound concentration 1 uM, replicate 2
# [7] = 24 h, 10 µM, compound concentration 10 uM, replicate 1
# [8] = 24 h, 10 µM, compound concentration 10 uM, replicate 2
# [9] = 48 h, 1 µM, compound concentration 1 uM, replicate 1
# [10] = 48 h, 1 µM, compound concentration 1 uM, replicate 2
# [11] = 48 h, 10 µM, compound concentration 10 uM, replicate 1
# [12] = 48 h, 10 µM, compound concentration 10 uM, replicate 2
structure (smiles),measurement,setting,value
CC(C)C[C@H](CO)Nc1nc(S[C@@H](C)c2ccccc2)nc2nc(N)sc12 [AZD-8797],Population Apoptotic (%),[1],25%
same,Population Fragmented Nuclei (%),[1],23%
same,Population Healthy Nuclei (%),[1],62%
same,Population Hoechst High Intensity Objects (%),[1],1%
same,Population Membrane Permeable-Phenotype (%),[1],3%
same,Population Mitochondria Different-Phenotype (%),[1],3%
same,Population Mitotic Cells (%),[1],75%
same,Population Normal (%),[1],98%
same,Population Pyknosed Nuclei (%),[1],13%
same,Population Tubulin-Different-Phenotype (%),[1],23%
same,Total Cell Count,[1],146
same,Population Apoptotic (%),[2],31%
same,Population Fragmented Nuclei (%),[2],22%
same,Population Healthy Nuclei (%),[2],55%
same,Population Hoechst High Intensity Objects (%),[2],4%
same,Population Membrane Permeable-Phenotype (%),[2],16%
same,Population Mitochondria Different-Phenotype (%),[2],6%
same,Population Mitotic Cells (%),[2],68%
same,Population Normal (%),[2],95%
same,Population Pyknosed Nuclei (%),[2],21%
same,Population Tubulin-Different-Phenotype (%),[2],46%
same,Total Cell Count,[2],92
same,Population Apoptotic (%),[3],38%
same,Population Fragmented Nuclei (%),[3],18%
same,Population Healthy Nuclei (%),[3],64%
same,Population Hoechst High Intensity Objects (%),[3],3%
same,Population Membrane Permeable-Phenotype (%),[3],0%
same,Population Mitochondria Different-Phenotype (%),[3],6%
same,Population Mitotic Cells (%),[3],61%
same,Population Normal (%),[3],96%
same,Population Pyknosed Nuclei (%),[3],17%
same,Population Tubulin-Different-Phenotype (%),[3],46%
same,Total Cell Count,[3],156
same,Population Apoptotic (%),[4],36%
same,Population Fragmented Nuclei (%),[4],36%
same,Population Healthy Nuclei (%),[4],41%
same,Population Hoechst High Intensity Objects (%),[4],5%
same,Population Membrane Permeable-Phenotype (%),[4],10%
same,Population Mitochondria Different-Phenotype (%),[4],27%
same,Population Mitotic Cells (%),[4],64%
same,Population Normal (%),[4],94%
same,Population Pyknosed Nuclei (%),[4],21%
same,Population Tubulin-Different-Phenotype (%),[4],66%
same,Total Cell Count,[4],122
same,Population Apoptotic (%),[5],44%
same,Population Fragmented Nuclei (%),[5],15%
same,Population Healthy Nuclei (%),[5],69%
same,Population Hoechst High Intensity Objects (%),[5],1%
same,Population Membrane Permeable-Phenotype (%),[5],1%
same,Population Mitochondria Different-Phenotype (%),[5],1%
same,Population Mitotic Cells (%),[5],55%
same,Population Normal (%),[5],98%
same,Population Pyknosed Nuclei (%),[5],14%
same,Population Tubulin-Different-Phenotype (%),[5],24%
same,Total Cell Count,[5],124
same,Population Apoptotic (%),[6],31%
same,Population Fragmented Nuclei (%),[6],29%
same,Population Healthy Nuclei (%),[6],54%
same,Population Hoechst High Intensity Objects (%),[6],0%
same,Population Membrane Permeable-Phenotype (%),[6],17%
same,Population Mitochondria Different-Phenotype (%),[6],3%
same,Population Mitotic Cells (%),[6],68%
same,Population Normal (%),[6],99%
same,Population Pyknosed Nuclei (%),[6],15%
same,Population Tubulin-Different-Phenotype (%),[6],46%
same,Total Cell Count,[6],103
same,Population Apoptotic (%),[7],57%
same,Population Fragmented Nuclei (%),[7],21%
same,Population Healthy Nuclei (%),[7],66%
same,Population Hoechst High Intensity Objects (%),[7],1%
same,Population Membrane Permeable-Phenotype (%),[7],0%
same,Population Mitochondria Different-Phenotype (%),[7],15%
same,Population Mitotic Cells (%),[7],42%
same,Population Normal (%),[7],98%
same,Population Pyknosed Nuclei (%),[7],12%
same,Population Tubulin-Different-Phenotype (%),[7],38%
same,Total Cell Count,[7],168
same,Population Apoptotic (%),[8],33%
same,Population Fragmented Nuclei (%),[8],42%
same,Population Healthy Nuclei (%),[8],38%
same,Population Hoechst High Intensity Objects (%),[8],2%
same,Population Membrane Permeable-Phenotype (%),[8],8%
same,Population Mitochondria Different-Phenotype (%),[8],25%
same,Population Mitotic Cells (%),[8],66%
same,Population Normal (%),[8],97%
same,Population Pyknosed Nuclei (%),[8],19%
same,Population Tubulin-Different-Phenotype (%),[8],85%
same,Total Cell Count,[8],126
same,Population Apoptotic (%),[9],50%
same,Population Fragmented Nuclei (%),[9],25%
same,Population Healthy Nuclei (%),[9],60%
same,Population Hoechst High Intensity Objects (%),[9],1%
same,Population Membrane Permeable-Phenotype (%),[9],1%
same,Population Mitochondria Different-Phenotype (%),[9],1%
same,Population Mitotic Cells (%),[9],50%
same,Population Normal (%),[9],98%
same,Population Pyknosed Nuclei (%),[9],13%
same,Population Tubulin-Different-Phenotype (%),[9],11%
same,Total Cell Count,[9],135
same,Population Apoptotic (%),[10],47%
same,Population Fragmented Nuclei (%),[10],30%
same,Population Healthy Nuclei (%),[10],48%
same,Population Hoechst High Intensity Objects (%),[10],4%
same,Population Membrane Permeable-Phenotype (%),[10],4%
same,Population Mitochondria Different-Phenotype (%),[10],4%
same,Population Mitotic Cells (%),[10],52%
same,Population Normal (%),[10],95%
same,Population Pyknosed Nuclei (%),[10],20%
same,Population Tubulin-Different-Phenotype (%),[10],54%
same,Total Cell Count,[10],95
same,Population Apoptotic (%),[11],60%
same,Population Fragmented Nuclei (%),[11],25%
same,Population Healthy Nuclei (%),[11],65%
same,Population Hoechst High Intensity Objects (%),[11],2%
same,Population Membrane Permeable-Phenotype (%),[11],0%
same,Population Mitochondria Different-Phenotype (%),[11],13%
same,Population Mitotic Cells (%),[11],40%
same,Population Normal (%),[11],97%
same,Population Pyknosed Nuclei (%),[11],9%
same,Population Tubulin-Different-Phenotype (%),[11],35%
same,Total Cell Count,[11],168
same,Population Apoptotic (%),[12],35%
same,Population Fragmented Nuclei (%),[12],45%
same,Population Healthy Nuclei (%),[12],40%
same,Population Hoechst High Intensity Objects (%),[12],1%
same,Population Membrane Permeable-Phenotype (%),[12],12%
same,Population Mitochondria Different-Phenotype (%),[12],18%
same,Population Mitotic Cells (%),[12],64%
same,Population Normal (%),[12],98%
same,Population Pyknosed Nuclei (%),[12],14%
same,Population Tubulin-Different-Phenotype (%),[12],89%
same,Total Cell Count,[12],121
